In ChEMBL document CHEMBL4017529, “Rational Design of Selective Adenine-Based Scaffolds for Inactivation of Bacterial Histidine Kinases” (J Med Chem, 2017):
One block for each molecule: values may come before it. The source made the active and inactive calls. No cut-off for these calls is given here.

Tests used:
Thermotoga maritima [1] = assay: Induction of Thermotoga maritima His-tagged HK853 expressed in Escherichia coli BL21(DE3)pLysS Rosetta aggregation at 100 uM after 30 mins by PAGE analysis
Method in brief: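 Samples were run on 7.5% native-PAGE and silver stained. Aggregation was scored as loss of the dimeric HK853 band. NH125 served as positive aggregation control.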

[2] = target: T1, Heat shock protein HSP 90-alpha (Homo sapiens, UniProt P07900); assay: Inhibition of full length human C-terminal His-tagged Hsp90 alpha expressed in Escherichia coli at […] by fluorescence polarization assay relative to control
Thermotoga maritima [3] = assay: Binding affinity to wild type Thermotoga maritima His-tagged HK853 expressed in Escherichia coli BL21(DE3)pLysS Rosetta assessed as change in melting temperature at 1 mM by SYPRO orange dye based differential scanning fluorimetric analysis
Method in brief: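 Wild-type HK853 at 2–5 µM final in reaction buffer, with SYPRO orange at 5x final. Compound was added at 1 mM final from a 25 mM DMSO stock; the control got DMSO alone. Reactions were 25 µL, made up on ice. Melt ran 20–95 °C at 1 °C min⁻¹ with HEX-filter fluorescence. Tm came from the melt curves, and ΔTm was taken against the control.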

[4] = Selectivity ratio of IC50 for human full length C-terminal His-tagged Hsp90 alpha expressed in Escherichia coli to IC50 for Thermotoga maritima His-tagged HK853 expressed in Escherichia coli BL21(DE3)pLysS Rosetta
Thermotoga maritima [5] = assay: Binding affinity to Thermotoga maritima His-tagged HK853 D411A mutant expressed in Escherichia coli BL21(DE3)pLysS Rosetta assessed as change in melting temperature at 1 mM by SYPRO orange dye based differential scanning fluorimetric analysis
Thermotoga maritima [6] = assay: Induction of Thermotoga maritima His-tagged HK853 aggregation expressed in Escherichia coli BL21(DE3)pLysS Rosetta at >= […] after 30 mins by PAGE analysis
[7] = Inhibition of BODIPY-FL-ATPgammaS binding to Thermotoga maritima His-tagged HK853 expressed in Escherichia coli BL21(DE3)pLysS Rosetta preincubated for 30 mins followed by 1 hr incubation by SDS-PAGE in-gel fluorescence assay
Thermotoga maritima [8] = assay: Inhibition of ATPgammaS-BODIPY binding to Thermotoga maritima His-tagged HK853 expressed in Escherichia coli BL21(DE3)pLysS Rosetta at […] preincubated for 30 mins prior to ATPgammaS-BODIPY addition measured after 1 hr by […] SDS-PAGE analysis
[9] = target: T1, Heat shock protein HSP 90-alpha; assay: Inhibition of full length human C-terminal His-tagged Hsp90 alpha expressed in Escherichia coli by fluorescence polarization assay
Thermotoga maritima [10] = assay: Induction of Thermotoga maritima His-tagged HK853 expressed in Escherichia coli BL21(DE3)pLysS Rosetta aggregation at […] after 30 mins by PAGE analysis

SMILES: Nc1nc(Cl)nc2c1ncn2[C@@H]1O[C@H](CO)[C@@H](O)[C@H]1O
- inhibition [2]: > 45%

SMILES: CCCN(CCC)c1[nH]cnc2ncnc1-2
- inhibition [2]: > 45%
- ΔTm (Thermotoga maritima [3]): 10 °C
- Ratio IC50 [4]: 10 to 2000
- ΔTm (Thermotoga maritima [5]): < 2 °C

SMILES: CC1CC(Nc2ncnc3[nH]cnc23)CC(C)(C)C1 (centres undefined)
- Ratio IC50 [4]: 10 to 2000

SMILES: Nc1ncnc2c1ncn2[C@@H]1O[C@H](COP(=O)(O)O)[C@@H](O)[C@H]1O [ADENOSINE PHOSPHATE]
- IC50 [7]: 1030 µM

SMILES: c1ccc(N2CCN(c3ncnc4[nH]cnc34)CC2)nc1
- Activity (Thermotoga maritima [1]): Active

SMILES: CC[C@@H](Nc1ncnc2nc[nH]c12)c1nc2cccc(F)c2c(=O)n1-c1ccccc1
- inhibition (Thermotoga maritima [8]): inactive

SMILES: COc1ccccc1N1CCN(c2[nH]cnc3ncnc2-3)CC1
- Activity (Thermotoga maritima [1]): Active

SMILES: CC1CCN(c2ncnc3[nH]cnc23)CC1
- Activity (Thermotoga maritima [1]): Active

SMILES: Nc1ncnc2c1ncn2[C@@H]1O[C@H](COP(=O)(O)OP(=O)(O)O)[C@@H](O)[C@H]1O [ADENOSINE DIPHOSPHATE]
- ΔTm (Thermotoga maritima [3]): 10 °C
- ΔTm (Thermotoga maritima [5]): < 2 °C
- IC50 [7]: 2.4 µM

SMILES: Cn1cnc2c(N)nc(Cl)nc21
- inhibition [2]: > 45%
- Ratio IC50 [4]: 10 to 2000
- IC50 [9]: > 1250 µM
- Activity (Thermotoga maritima [10]): inactive

SMILES: C=CC(=O)N1CCC[C@H](n2nc(-c3ccc(Oc4ccccc4)cc3)c3c(N)ncnc32)C1
- inhibition (Thermotoga maritima [8]): inactive

SMILES: Cc1ccccc1OCn1cnc2c(N)ncnc21
- Activity (Thermotoga maritima [1]): Active

SMILES: Nc1ncnc2c1ncn2[C@@H]1O[C@H](COP(=O)(O)OP(=O)(O)OP(=O)(O)O)[C@@H](O)[C@H]1O [ADENOSINE TRIPHOSPHATE]
- IC50 [7]: 27 µM

SMILES: FC(F)(F)c1cccnc1N1CCN(c2[nH]cnc3ncnc2-3)CC1
- Activity (Thermotoga maritima [1]): Active

SMILES: Nc1ncnc2c1ncn2CCN1CCOCC1
- Activity (Thermotoga maritima [1]): Active

Results, then the molecule that gave them:

- Activity (Thermotoga maritima [1]): Active
SMILES: NS(=O)(=O)c1ccc(CCNc2ncnc3[nH]cnc23)cc1

- Activity (Thermotoga maritima [1]): Active
SMILES: Clc1ccc(CSc2[nH]cnc3ncnc2-3)cc1

- Activity (Thermotoga maritima [1]): Active
SMILES: Brc1ccc(CSc2[nH]cnc3ncnc2-3)cc1

- Activity (Thermotoga maritima [6]): inactive
SMILES: c1ccc(Nc2ncnc3[nH]cnc23)cc1

- Activity (Thermotoga maritima [1]): Active
SMILES: Clc1ccccc1CSc1ncnc2[nH]cnc12

- Activity (Thermotoga maritima [1]): Active
SMILES: Clc1c(CSc2ncnc3[nH]cnc23)ccc2c1OCO2

- Activity (Thermotoga maritima [1]): Active
SMILES: COc1ccc(OC)c(NC(=O)CSc2ncnc3[nH]cnc23)c1

- Activity (Thermotoga maritima [1]): Active
SMILES: Brc1cccc(CSc2ncnc3[nH]cnc23)c1

- inhibition [2]: > 45%
SMILES: c1ccc(CCNc2ncnc3[nH]cnc23)cc1

- Activity (Thermotoga maritima [1]): Active
SMILES: C=CCSc1ncnc2[nH]cnc12

- Activity (Thermotoga maritima [1]): Active
SMILES: c1ccc(CSc2ncnc3[nH]cnc23)cc1
